Results published in ChEMBL document CHEMBL1137629, “Antiproliferative effect of dihydroxyacetone on Trypanosoma brucei bloodstream forms: cell cycle progression, subcellular alterations, and cell death” (Antimicrob Agents Chemother, 2007).
Active and inactive are the calls of the source. The calls are words filed in the database; no cut-off is given here.

Tests used:
Trypanosoma brucei [1] = test: Effect on morphological changes in Trypanosoma brucei bloodstream form assessed as increase in mitochondrion size at 3 mM after 24 hrs by transmission electron microscopy; format: functional, organism-based
Procedure, shortened: (§1)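 Parasites exposed 24 h to 3 mM DHA. 10⁸ cells fixed 1 h at 4°C in 2% glutaraldehyde in 0.2 M sodium cacodylate with 0.12 M sucrose, held overnight in buffer, postfixed in 1.5% osmium tetroxide and stained with 0.5% uranyl acetate. Dehydrated in ethanol, cleared in propylene oxide, embedded in Agar 100. Sections stained with 5% uranyl acetate and 0.4% lead citrate for TEM. Rapamycin (5 μM) served as the autophagy positive control.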

Trypanosoma brucei [2] = test: Induction of apoptosis-like programmed cell death in Trypanosoma brucei bloodstream form assessed as increase in intracellular reactive oxygen species production at 4 mM after 24 hrs by FACS analysis; format: functional
Procedure, shortened: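 Bloodstream-form T. brucei MITat 1.2 (VSG 221, strain EATRO 427) were grown axenically at 37°C, 5% CO₂ and exposed to DHA for 24 h. Control and treated cells were then loaded with 10 μM dichlorofluorescein diacetate for 1 h at 37°C. Intracellular fluorescence intensity was read by flow cytometry.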

Trypanosoma brucei [3] = test: Effect on morphological changes in Trypanosoma brucei bloodstream form assessed as presence of myelin-like structures at 3 mM after 24 hrs by transmission electron microscopy; format: functional, organism-based; procedure, shortened: as §1
Trypanosoma brucei [4] = test: Cell cycle arrest in Trypanosoma brucei bloodstream form assessed as accumulation at G2 phase at 2 mM after 24 hrs using propidium iodide staining by FACS analysis; format: functional
Procedure, shortened: (§2)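 T. brucei bloodstream forms (MITat 1.2, strain EATRO 427), axenic culture at 37°C, 5% CO₂. Treated 24 h. At least 5 × 10⁵ cells washed in PBS, lysed hypotonically 30 min at room temperature in 10 mM phosphate buffer pH 7.4 with 6 μM digitonin. Nuclei stained with propidium iodide (10 μg/ml final) and analysed by flow cytometry for G₁/S/G₂ distribution and degraded DNA.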

Trypanosoma brucei [5] = test: Effect on morphological changes in Trypanosoma brucei bloodstream form assessed as dilation of mitochondrial membrane at 3 mM after 24 hrs by transmission electron microscopy; format: functional, organism-based; procedure, shortened: as §1
Trypanosoma brucei [6] = test: Induction of apoptosis-like programmed cell death in Trypanosoma brucei bloodstream form assessed as phosphatidylserine exposure in outer leaflet of plasma membrane at 5 uM after 24 hrs by V-Fluos staining staining; format: functional
Trypanosoma brucei [7] = test: Effect on cell cycle of Trypanosoma brucei bloodstream form assessed as DNA content at 2 mM after 24 hrs using propidium iodide staining by FACS analysis; format: functional; procedure, shortened: as §2
Trypanosoma brucei [8] = test: Induction of apoptosis-like programmed cell death in Trypanosoma brucei bloodstream form assessed as phosphatidylserine exposure in outer leaflet of plasma membrane at 1 mM after 24 hrs by V-Fluos staining staining; format: functional
Procedure, shortened: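 After 24 h DHA exposure of axenic bloodstream-form T. brucei MITat 1.2 (EATRO 427; 37°C, 5% CO₂), cells were washed in HEPES buffer (10 mM, pH 7.4, 140 mM NaCl, 5 mM CaCl₂). They were then stained with annexin V-Fluos for 15 min at 4°C and analysed by flow cytometry.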

Trypanosoma brucei [9] = test: Effect on cell cycle of Trypanosoma brucei bloodstream form assessed as induction of necrosis at 4 mM after 24 hrs using propidium iodide staining by FACS analysis; format: functional
Procedure, shortened: (§3)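 Bloodstream forms exposed 24 h at 37°C, 5% CO₂. Cells at 2 × 10⁶/ml incubated 10 min with propidium iodide (5 μg/ml), and uptake read by flow cytometry as a measure of membrane integrity. Digitonin (6 μM) served as the necrosis positive control.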

Trypanosoma brucei [10] = test: Cell cycle arrest in Trypanosoma brucei bloodstream form assessed as accumulation at G2/M phase at 2 mM after 24 hrs using propidium iodide staining by FACS analysis; format: functional; procedure, shortened: as §2
Trypanosoma brucei [11] = test: Effect on morphological changes in Trypanosoma brucei bloodstream form assessed as presence of one or two nucleus at 3 mM after 24 hrs by transmission electron microscopy; format: functional, organism-based; procedure, shortened: as §1
Trypanosoma brucei [12] = test: Effect on cell cycle of Trypanosoma brucei bloodstream form assessed as induction of necrosis at 3 mM after 24 hrs using propidium iodide staining by FACS analysis; format: functional; procedure, shortened: as §3
Trypanosoma brucei [13] = test: Effect on cell cycle of Trypanosoma brucei bloodstream form assessed as DNA content at 1 mM after 24 hrs using propidium iodide staining by FACS analysis; format: functional; procedure, shortened: as §2
Trypanosoma brucei [14] = test: Trypanocidal activity against Trypanosoma brucei bloodstream form assessed as decrease in cell density after 24 hrs by spectrophotometry; format: functional, organism-based
Procedure, shortened: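 Proliferation measured in complete medium (33 mM glucose, 15% serum) with a range of DHA concentrations. Cell density followed over 24 h. Triplicate, SD.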

SMILES: O=C(CO)CO [DIHYDROXYACETONE]
- Activity (Trypanosoma brucei [1]): Active
- Activity (Trypanosoma brucei [2]): 23.2%
- Activity (Trypanosoma brucei [3]): Active
- Activity (Trypanosoma brucei [4]): 50%
- Activity (Trypanosoma brucei [5]): Active
- Activity (Trypanosoma brucei [6]): 35.8%
- Activity (Trypanosoma brucei [7]): 9%
- Activity (Trypanosoma brucei [8]): 6.3%
- Activity (Trypanosoma brucei [9]): 12.9%
- Activity (Trypanosoma brucei [10]): <=70%
- Activity (Trypanosoma brucei [11]): Active
- Activity (Trypanosoma brucei [12]): 9.9%
- Activity (Trypanosoma brucei [13]): 4.5%
- Activity (Trypanosoma brucei [14]): Dose-dependent effect
